pEC50: −log10 of the molar value. Numbered stars: 1 amine (or outer) side, 2 acyl side, 3 side chain; on linkers, the order of the positions; unused ones are H or OH. Bridge positions count the residues as written; N and C are the ends. Square brackets hold non-standard residues; d marks the D form. Peptide text beside a SMILES is read from it. * marks the point of attachment. 2Thi = N[C@@H](Cc1cccs1)C(=O)O; X1 = O=C(CCC[*:2])[*:1]; NH(CH2)4NH2 = NCCCCN*
Columns and labels:
[1] = molecular target: Oxytocin receptor (Homo sapiens) (UniProt P30559); test: Agonist activity at recombinant human oxytocin receptor expressed in HEK293 cells measured after 5 hrs by luciferase reporter gene assay relative to control; conditions: read-out: Efficacy
Sequence of Oxytocin receptor (Homo sapiens) (P30559 whole entry, looked up): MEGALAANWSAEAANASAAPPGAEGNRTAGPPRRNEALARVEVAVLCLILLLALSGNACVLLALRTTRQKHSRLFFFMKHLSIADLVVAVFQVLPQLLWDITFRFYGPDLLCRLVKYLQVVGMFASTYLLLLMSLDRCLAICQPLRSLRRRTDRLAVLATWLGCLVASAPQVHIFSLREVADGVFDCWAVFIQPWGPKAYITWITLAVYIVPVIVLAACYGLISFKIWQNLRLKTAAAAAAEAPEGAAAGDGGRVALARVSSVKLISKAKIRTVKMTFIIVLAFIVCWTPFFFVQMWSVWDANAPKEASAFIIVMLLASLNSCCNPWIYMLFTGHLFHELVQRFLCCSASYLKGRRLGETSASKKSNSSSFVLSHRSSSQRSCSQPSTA

[2] = Clearance in Sprague-Dawley rat at 0.1 mg/kg, iv administered as cassette dose by LC-MS/MS analysis; assay type: ADME, organism-based; conditions: in vivo
Vasopressin V2 receptor = Vasopressin V2 receptor (Homo sapiens, UniProt P30518); test: Agonist activity at recombinant human V2 receptor expressed in HEK293 cells measured after 5 hrs by cAMP response element driven luciferase reporter gene assay; assay type: functional, cell-based
Sequence of Vasopressin V2 receptor (P30518 whole entry): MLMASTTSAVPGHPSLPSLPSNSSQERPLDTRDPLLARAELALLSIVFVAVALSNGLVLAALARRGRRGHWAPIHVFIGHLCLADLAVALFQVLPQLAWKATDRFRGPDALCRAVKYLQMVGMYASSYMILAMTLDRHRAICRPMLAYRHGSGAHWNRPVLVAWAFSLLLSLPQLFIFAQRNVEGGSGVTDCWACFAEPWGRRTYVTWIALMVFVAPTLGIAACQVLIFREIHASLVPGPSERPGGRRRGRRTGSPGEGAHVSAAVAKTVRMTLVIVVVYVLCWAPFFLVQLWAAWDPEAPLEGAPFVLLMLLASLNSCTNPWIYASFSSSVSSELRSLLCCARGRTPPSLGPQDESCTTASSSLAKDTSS

[3] = molecular target: Oxytocin receptor (Homo sapiens) (UniProt P30559); test: Agonist activity at recombinant human oxytocin receptor expressed in HEK293 cells measured after 5 hrs by luciferase reporter gene assay
[4] = Non-renal clearance in nephrectomized Sprague-Dawley rat at 0.1 mg/kg, iv administered as cassette dose by LC-MS/MS analysis; assay type: ADME, organism-based; conditions: in vivo
Vasopressin V1a receptor = Vasopressin V1a receptor (Homo sapiens, UniProt P37288); test: Agonist activity at recombinant human V1a receptor expressed in HEK293 cells up to 1000 nM measured after 5 hrs by luciferase reporter gene assay; assay type: cell-based; conditions: hek293, 5 h
Sequence of Vasopressin V1a receptor (P37288 whole entry): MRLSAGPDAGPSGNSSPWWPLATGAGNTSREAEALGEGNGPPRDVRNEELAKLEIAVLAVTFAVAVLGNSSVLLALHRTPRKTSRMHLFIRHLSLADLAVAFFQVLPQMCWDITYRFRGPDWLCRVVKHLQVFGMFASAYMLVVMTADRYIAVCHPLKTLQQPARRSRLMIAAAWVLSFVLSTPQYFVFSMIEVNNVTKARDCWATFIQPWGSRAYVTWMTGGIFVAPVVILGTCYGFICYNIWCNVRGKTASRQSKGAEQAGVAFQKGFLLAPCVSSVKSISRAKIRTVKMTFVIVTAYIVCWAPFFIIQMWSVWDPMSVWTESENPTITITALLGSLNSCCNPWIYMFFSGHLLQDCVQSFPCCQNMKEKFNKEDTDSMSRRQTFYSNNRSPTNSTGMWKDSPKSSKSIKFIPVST

[5] = Protein binding in rat plasma at 200 to 1000 ng/ml measured after 15 mins by UC-LC/MS/MS analysis; assay type: ADME, cell-free; conditions: read-out: PPB (converted)
In short: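 Peptide spiked into rat plasma to final 200-1000 ng/mL, incubated 15 min at 37 °C, ultracentrifuged at 773,000 xg for 30 min at 37 °C; middle-layer sample quantified by LC/MS/MS; binding (%) = (Ci − Cm)/Ci × 100; quadruplicate.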

Question: Which Emax [1] does the source give for `CC(C)[C@@H]1NC(=O)[C@H](Cc2cccs2)NC(=O)[C@H](Cc2ccc(O)cc2)NC(=O)CCCSC[C@@H](C(=O)N2CCC[C@H]2C(=O)NCCCCN)NC(=O)[C@H](CC(N)=O)NC1=O` (Y[2Thi]VNCP-{NH(CH2)4NH2}; linker N-5 via X1) here?
Answer: 28%

Question: And the clearance [2]?
Answer: 7.2 mL/min/kg

Question: And the pEC50 (Vasopressin V2 receptor)?
Answer: 9.72

Question: And the pEC50 [3]?
Answer: 6.19

Question: And the CL [4]?
Answer: 18%

Question: What about the Activity (Vasopressin V1a receptor) of the same compound?
Answer: Not Active

Question: And the fraction unbound at […] [5]?
Answer: 0.58

From ChEMBL document CHEMBL4396873, “Discovery of Potent, Selective, and Short-Acting Peptidic V2 Receptor Agonists” (J Med Chem, 2019)
